Only a selection was taken, and hits are over-represented in it overall.
XBP1 UPR activ: adaptive UPR (XBP1) activation. CHO-XBP1 luciferase reporter, IRE1-XBP1 UPR activation, luminescence; percent of tunicamycin response, DMSO as zero. activation, % at 20 µM. 330,000 compounds, 0.33% hits;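 active means versus positive control, 20 µM dose yields 30% or more activation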;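 further: 100% = tunicamycin at 10 µg/mL and 0% = DMSO only wells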
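Assay system: IRE1-XBP1 luciferase reporter CHO line. Input: 1000 cells/well. Buffer or medium: F12 with 10% serum. Doses: 20 µM, 1% DMSO. Times: overnight seeding at 37 °C, 6 h compound treatment at 37 °C. Technique: Steady-Glo luciferase glow luminescence, 10 min after reagent addition.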
UPR CHOP act: apoptotic UPR (CHOP) activation; CHO-CHOP luciferase reporter, luminescence; percent of tunicamycin response over DMSO baseline; activation, % at 10 µM; 330,000 compounds, 0.34% hits; AID 449763;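 active means at 10 µM dose, activation of 40% or more, normalized to positive control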;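 further: 100% = tunicamycin at 10 µg/mL and 0% = DMSO alone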
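Material: CHO-CHOP cells, stable luciferase reporter of PERK-eIF2a-CHOP signalling; quantity: 500 reporter cells seeded per well; buffer or medium: F12 medium containing 10% fetal bovine serum; compound: one dose, 10 µM in 0.5% DMSO; incubation: 6 h compound treatment, 37 °C; measured by: Steady-Glo luciferase luminescence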
CHOP inhibitor: CHOP inhibition in unfolded protein response | CHO-K1 CHOP-promoter luciferase, tunicamycin-induced, 15-18 h | AID 2732 | 220,000 compounds, 3.8% hits | inhibition, % at 10 µM;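 active means compounds that reduced the stress-induced luciferase reporter signal by more than about 70% of percent inhibition, limit read from the data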;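 further: 0% = tunicamycin plus vehicle and 100% = wells without tunicamycin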
hiPSC survival: enhancers of human iPSC single-cell survival | hiPSC single-cell survival, ATPlite luminescence; 100% = ROCK inhibitor wells, 0% = DMSO | survival enhancement, % at 20 µM | 360,000 compounds, 0.044% hits | AID 602274; in the data active means survival enhancement above about 18%;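 further: cells exposed to compounds for 16 hours before the ATP read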
Cardio protect: myocardial damage modulation in H9c2 cells; H9c2 cardiomyocytes, H2O2 injury protection, ATPLite, 2 h; protection from H2O2 cell death, % at 20 µM; 360,000 compounds, 0.63% hits;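 active means compounds giving at least 50% protection of heart cells from peroxide-induced death in the single-dose screen, raw or plate-pattern-corrected value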;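 further: 0% = DMSO wells with peroxide and 100% = DMSO wells without peroxide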
* marks the source's active call; other numbers are inactive results; / = no result given.

SMILES	XBP1 UPR activ	UPR CHOP act	CHOP inhibitor	hiPSC survival	Cardio protect
Cc1ccc(Nc2nc(-c3ccc(S(=O)(=O)N4CCOCC4)cc3)cs2)cc1Cl	10	13	88*	-2	-16
O=C(CCc1nc2ccccc2c(=O)[nH]1)N1CCN(S(=O)(=O)c2cc(Cl)ccc2Cl)CC1	/	/	/	0	61*
O=C(CCCSc1nc2ccccc2c(=O)[nH]1)c1ccc(F)cc1	-3	1	79*	0	23
CCCCN(C(=O)c1ccc(N2C(=O)c3ccccc3C2=O)cc1)c1c(N)n(CC(C)C)c(=O)[nH]c1=O	-2	2	/	0	-3
Cc1cn([C@H]2C[C@H](O)[C@@H](CNCc3ccccc3OCCCN3CCOCC3)O2)c(=O)[nH]c1=O	/	/	/	3	5
O=C(N/N=C/c1cccc([N+](=O)[O-])c1)c1cc(-c2ccc3c4c(cccc24)CC3)n[nH]1	-2	-1	-1	0	1
O=C(CCN1C(=O)C2C3C=CC(C3)C2C1=O)Nc1ccc(F)cc1 (stereo not given)	-1	-5	86*	8	2
CNc1nc2cc([N+](=O)[O-])c([N+](=O)[O-])cc2nc1NC	/	/	75*	1	-27
CCOC(=O)c1sc2nc(-c3cccnc3)ccc2c1N	1	2	-18	-1	-21
Cc1ccccc1-c1cc(-c2ccccc2O)n[nH]1	1	5	80*	-4	-18
O=c1c2ccccc2sn1-c1cccc(Cl)c1	/	/	/	-3	-32
CCC1(C(=O)c2ccc(Cl)cc2)C2c3ccccc3OC(=O)C21C(=O)Nc1ccccc1 (stereo not given)	-3	1	78*	4	21
Cc1ccc2cc(C3C(C#N)=C(N)Oc4c3ccc3cccnc43)c(=O)[nH]c2c1 (stereo not given)	0	1	66	12	70*
Cc1[nH]n2c(=O)cc(C(C)C)nc2c1-c1ccccc1	0	-1	29	5	17
CC(C)C[C@H]1COc2cc(N(C)CCO)ccc2S(=O)(=O)N1	/	/	/	0	/
Cc1c(C)n(C(=O)CSc2nc3ccccc3[nH]2)c2ccccc12	-1	-3	80*	-1	3
CN(C)CC(CCC(CN(C)C)C(=O)c1ccccc1)C(=O)c1ccccc1 (stereo not given)	/	/	106*	4	-18
COc1cccc(-c2oc3c(c2C#CC2(N)CCCCC2)C(O)CCC3)c1 (stereo not given)	/	/	/	0	/
COc1cc2nc(SCc3ccc(Cl)cc3Cl)n(Cc3cccs3)c(=N)c2cc1OC	-1	-2	36	-1	-4
CN(C)C1CN(Cc2cn(Cc3ccc(Cl)cc3)nn2)S(=O)(=O)C1 (stereo not given)	/	/	/	0	/
Cn1cccc1C(=O)NC(=O)COC(=O)CC12CC3CC(CC(Br)(C3)C1)C2	0	0	29	-2	-10
COc1ccc(S(=O)(=O)N(C)CC(=O)NCCCN2CCOCC2)cc1C	/	/	/	0	5
CCCCCCn1c(CN2CCC(C)CC2)nc2c1c(=O)n(C)c(=O)n2C	-4	-1	76*	-2	-3
CCCN1C(=O)/C(=C/c2nc3ccccc3c(=O)[nH]2)c2ccccc21	3	3	-58	-2	6
COc1cc(NC(=O)C(=O)NNC(=O)C2CCCCC2)c(OC)cc1Cl	1	1	85*	-2	17
SMILES	XBP1 UPR activ	UPR CHOP act	CHOP inhibitor	hiPSC survival	Cardio protect
CCOc1cc(/C=N/N=C(N)N)ccc1OCc1ccc(Cl)cc1	/	/	108*	-4	-11
O=C(O)c1ccccc1NC(=O)C1CCN(S(=O)(=O)c2ccc3c(c2)OCCO3)CC1	/	/	/	2	0
O=C1NC[C@H](CCCCN2CCN(CCc3ccccc3)C(=O)C2=O)N(CCc2ccccc2)C1=O	/	/	/	1	/
CSCC(C)N1CCC(N2CCC(C(=O)NCc3ccccn3)CC2)CC1 (stereo not given)	-3	2	/	0	-3
CC(C)c1ccc(NC(=O)c2cc(S(=O)(=O)NCC3COc4ccccc4O3)ccc2F)cc1 (stereo not given)	-3	1	81*	0	-11
CCN(CC)C(=O)CCc1nc2sc3c(c2c(=O)[nH]1)CCCC3	0	0	11	4	20
Cc1ccc(-n2nc(C)c3c(C)cc(=O)[nH]c32)cc1	-1	2	12	22*	5
CCCCc1c(C)c(C#N)c2nc3ccccc3n2c1Cl	/	/	106*	/	/
Cc1cc(C)n2nc(C(=O)N/N=C/c3ccccc3Cl)nc2n1	-2	1	-14	0	19
CCOC(=O)c1cnc2ccc(OCC)cc2c1NCc1ccccc1OC	0	2	82*	0	-19
COCCOc1cc(Nc2nnc(C(F)(F)F)s2)c(Cl)cc1Cl	0	2	77*	1	-19
CCCN(C)C1CN(Cc2cn(CCCC(=O)OC)nn2)S(=O)(=O)C1 (stereo not given)	/	/	/	0	/
CCc1ccc2[nH]c(=O)c(CN(Cc3ccco3)S(=O)(=O)c3ccc4c(c3)OCCO4)cc2c1	0	-2	-18	0	-3
C[C@H]1CN([C@@H](C)CO)C(=O)c2cc(C#Cc3ccccn3)cnc2O[C@@H]1CN(C)Cc1ccccc1	/	/	/	0	4
Cc1ccc(S(=O)(=O)N2CCCC(C(=O)NCc3cccnc3)C2)cc1Cl (stereo not given)	-1	0	88*	-4	1
O=C1c2ccccc2C(c2nnnn2-c2ccc3c(c2)OCCO3)N1CCOc1ccccc1 (stereo not given)	/	/	/	0	/
N#CC1=C(N)Oc2cc3ccccc3cc2C1c1cccnc1 (stereo not given)	-1	-1	1	0	-2
CC(C)CC(C(=O)NC1CCCC1)N(Cc1cccs1)C(=O)c1snc(C(N)=O)c1N (stereo not given)	-2	0	-5	4	48
CC1=C2C3OC(=O)C(C)C3CCC2(C)C=CC1=NO (stereo not given)	/	/	/	-1	10
COc1ccc(Cl)cc1NC(=O)Nc1cccc([N+](=O)[O-])c1C	7	0	84*	1	-11
CCC(CC)NC(=O)CCc1nc2ccccc2c(=O)[nH]1	-2	-1	17	-2	25
CSc1ccc(CN2C(=O)C(F)(F)Oc3c(C(C)=O)cccc32)cc1	/	/	/	-2	-8
Cc1sc2nc(NCCO)[nH]c(=O)c2c1C	3	0	13	3	72*
O=C(CCc1nc2ccccc2c(=O)[nH]1)N1CCN(c2ccccc2Cl)CC1	-4	-2	/	0	64*
CC(C)CNC(=O)C1(C)CCCN1C(=O)c1ccc2c(c1)CCO2 (stereo not given)	/	/	/	-2	2
CCN(CC(=O)Nc1c(F)cccc1F)C(=O)CSCc1ccc(C)cc1	/	/	/	0	8
O=C(O)CCC(=O)Nc1nc2ccccc2s1	-1	1	72*	0	9
O=c1[nH]c2cc(O)ccc2c2ccccc12	/	/	/	1	57*

High-throughput results as filed in PubChem BioAssay.
